By EC50 is commonly meant the concentration at which the effect is half-maximal. In general, half-life refers to how long it takes for the measured level to halve. The low end stands for rapid decline, the high end for slow decline. As usually defined, the MRT is the average time that molecules of a dose stay in the body. Broadly, the IC50 is the concentration needed to halve the response being measured. A higher IC50 goes with weaker potency in that assay.

Data set [1] has as its target Glucagon-like peptide 1 receptor (Homo sapiens, UniProt P43220). In words: Agonist activity at human GLP1R expressed in CHO cells assessed as stimulation of intracellular [3H]cAMP accumulation after 30 mins by scintillation proximity assay. In kind it is functional, cell-based. The method in brief: (§1)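 CHO cells stably expressing human or mouse GLP-1R, grown in F-12 with 10% FBS plus Geneticin (0.4 mg/mL human, 1 mg/mL mouse), plated 2×10^4/well overnight. Half-log dilutions made in DMSO, then in DPBS with 0.1 mM IBMX and 0.05% BSA (final 1% DMSO). Cells exposed 30 min. cAMP read by SPA and converted to pmol via standard curve. Duplicates, at least three separate runs.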

Data set [2] can be described thus: Half life in patient with type 2 diabetes at 2.5 to 25 nmol, iv administered as bolus dose. The format is ADME, organism-based. As to conditions: human, in vivo.
For data set [3], the target named is T1, Glucagon-like peptide 1 receptor (Mus musculus, UniProt O35659).
T1 sequence (O35659 whole entry): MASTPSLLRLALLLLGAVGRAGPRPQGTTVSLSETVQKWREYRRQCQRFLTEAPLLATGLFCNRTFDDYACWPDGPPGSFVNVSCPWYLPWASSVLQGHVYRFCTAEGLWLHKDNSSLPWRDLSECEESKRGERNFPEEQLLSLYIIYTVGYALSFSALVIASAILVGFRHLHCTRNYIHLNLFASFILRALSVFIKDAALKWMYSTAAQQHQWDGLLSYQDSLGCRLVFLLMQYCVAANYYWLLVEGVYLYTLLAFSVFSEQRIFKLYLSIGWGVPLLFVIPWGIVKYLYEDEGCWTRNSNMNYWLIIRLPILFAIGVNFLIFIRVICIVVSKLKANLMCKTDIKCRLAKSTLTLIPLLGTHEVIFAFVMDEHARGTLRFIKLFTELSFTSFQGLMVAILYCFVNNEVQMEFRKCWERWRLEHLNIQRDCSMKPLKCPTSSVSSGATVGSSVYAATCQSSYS
In words: Agonist activity at mouse GLP1R expressed in CHO cells assessed as stimulation of intracellular [3H]cAMP accumulation by scintillation proximity assay. The format is functional, cell-based. The method, boiled down:
as §1

In data set [4] the test system is Mus musculus. In words: Antidiabetic activity in insulin-resistant ob/ob mouse assessed as reduction in plasma glucose level at 300 nmol/kg, sc administered 30 mins before glucose infusion measured after 30 to 180 mins of glucose challenge by intraperitoneal glucose tolerance test. The format is functional, organism-based. The method, boiled down: (§2)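 Male ob/ob mice, 19 weeks old, 6 per group, randomized on fed glucose and body weight. After an 18 h fast, single sc dose in 1:1 propylene glycol/20 mM sodium phosphate pH 7.4 (0.1 mL/100 g) at -30 min. 2 g/kg glucose (50%) given ip at time 0. Tail bleeds at 0, 30, 60, 120 and 180 min into K-EDTA. Glucose measured on analyzer, insulin by ultrasensitive mouse ELISA. ANOVA with Dunnett's test versus vehicle.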

The test system of data set [5] is Mus musculus. In words: Antidiabetic activity in insulin-resistant ob/ob mouse assessed as increase in plasma insulin level at 300 nmol/kg, sc administered 30 mins before glucose infusion measured after 30 mins of glucose challenge by intraperitoneal glucose tolerance test. The format is functional, organism-based. The method in brief: as §2
Data set [6] relates to Mus musculus. In words: Antidiabetic activity in insulin-resistant ob/ob mouse assessed as increase in plasma insulin level at 300 nmol/kg, sc administered 30 mins before glucose infusion measured after 60 mins of glucose challenge by intraperitoneal glucose tolerance test. In kind it is functional, organism-based. The method in brief:
as §2

The nature of data set [7]: Cmax in insulin-resistant ob/ob mouse at 300 nmol/kg, sc up to 24 hrs by LC-MS/MS analysis. In kind it is ADME, organism-based. Set-up: dose 300 nmol/kg, route subcutaneous. As to conditions: in vivo. The method, boiled down: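 ob/ob mice dosed sc at 300 nmol/kg in 1:1 propylene glycol/20 mM sodium phosphate pH 7.4. Plasma sampled at 1, 2, 4, 6, 8 and 24 h and quantified by LC-MS/MS.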

The next data set concerns Canis familiaris. In words: Tmin in Beagle dog at 67 ug/kg, sc by LC-MS/MS analysis. In kind it is ADME, organism-based, Canis lupus familiaris. As to conditions: in vivo, 0.067 mg/kg.
Data set [8] is described as follows: Mean residence time in Beagle dog at 67 ug/kg, sc by LC-MS/MS analysis. The format is ADME, organism-based, Canis lupus familiaris. As to conditions: in vivo, 0.067 mg/kg.
In data set [9] the target is T2, Gastric inhibitory polypeptide receptor (Homo sapiens, UniProt P48546).
T2 sequence (P48546 whole entry): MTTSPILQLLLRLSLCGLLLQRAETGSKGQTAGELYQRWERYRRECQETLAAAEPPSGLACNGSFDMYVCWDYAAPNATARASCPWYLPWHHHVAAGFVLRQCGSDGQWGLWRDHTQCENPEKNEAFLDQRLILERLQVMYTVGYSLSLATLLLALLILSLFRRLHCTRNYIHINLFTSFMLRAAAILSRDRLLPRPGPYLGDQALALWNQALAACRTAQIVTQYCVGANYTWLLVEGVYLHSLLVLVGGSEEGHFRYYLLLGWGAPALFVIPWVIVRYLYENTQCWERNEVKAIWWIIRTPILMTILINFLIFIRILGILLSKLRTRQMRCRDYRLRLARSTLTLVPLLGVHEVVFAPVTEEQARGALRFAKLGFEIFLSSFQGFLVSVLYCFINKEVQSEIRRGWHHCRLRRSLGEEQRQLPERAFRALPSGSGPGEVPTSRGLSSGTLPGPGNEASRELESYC
In words: Agonist activity at GIPR. The format is functional.

The target in another data set is Glucagon receptor (Homo sapiens, UniProt P47871). In words: Agonist activity at glucagon receptor. The format is functional.
Sequence of Glucagon receptor (P47871 whole entry): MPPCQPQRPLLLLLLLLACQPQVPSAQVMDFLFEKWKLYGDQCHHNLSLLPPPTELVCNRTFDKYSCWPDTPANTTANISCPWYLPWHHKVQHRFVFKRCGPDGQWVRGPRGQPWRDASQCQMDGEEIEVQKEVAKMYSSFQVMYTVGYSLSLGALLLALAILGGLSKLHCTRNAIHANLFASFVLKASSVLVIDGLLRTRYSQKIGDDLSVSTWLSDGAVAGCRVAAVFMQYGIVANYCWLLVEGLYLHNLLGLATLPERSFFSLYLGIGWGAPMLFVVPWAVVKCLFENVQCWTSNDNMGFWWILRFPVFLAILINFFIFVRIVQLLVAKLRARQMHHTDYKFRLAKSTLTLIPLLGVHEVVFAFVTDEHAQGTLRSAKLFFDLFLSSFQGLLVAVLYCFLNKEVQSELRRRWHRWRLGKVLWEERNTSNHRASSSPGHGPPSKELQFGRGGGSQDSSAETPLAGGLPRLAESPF
Data set [10] in a line: Agonist activity at PACAP receptor. In kind it is functional.
The nature of data set [11]: Agonist activity at VIP receptor. The format is functional.
Data set [12] addresses T3, Parathyroid hormone/parathyroid hormone-related peptide receptor (Homo sapiens, UniProt Q03431).
T3 sequence (Q03431 whole entry): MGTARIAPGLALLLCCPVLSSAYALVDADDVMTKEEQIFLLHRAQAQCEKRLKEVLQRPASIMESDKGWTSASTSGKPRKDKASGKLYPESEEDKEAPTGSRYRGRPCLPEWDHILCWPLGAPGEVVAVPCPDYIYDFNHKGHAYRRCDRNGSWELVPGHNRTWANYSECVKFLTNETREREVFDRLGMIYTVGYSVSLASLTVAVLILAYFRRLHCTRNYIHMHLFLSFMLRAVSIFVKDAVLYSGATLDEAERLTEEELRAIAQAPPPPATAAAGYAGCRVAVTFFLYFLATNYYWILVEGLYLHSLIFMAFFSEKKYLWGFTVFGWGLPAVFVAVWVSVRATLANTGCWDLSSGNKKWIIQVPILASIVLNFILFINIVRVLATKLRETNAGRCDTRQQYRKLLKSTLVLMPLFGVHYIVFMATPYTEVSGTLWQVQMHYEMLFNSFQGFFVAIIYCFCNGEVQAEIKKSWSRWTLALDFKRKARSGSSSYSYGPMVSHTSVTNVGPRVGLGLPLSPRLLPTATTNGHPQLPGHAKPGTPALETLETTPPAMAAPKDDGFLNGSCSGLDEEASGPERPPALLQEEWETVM
In words: Agonist activity at PTHR. In kind it is functional.

Data set [13] deals with Mus musculus. In words: Antidiabetic activity in insulin-resistant ob/ob mouse assessed as reduction in plasma glucose level at 30 nmol/kg, sc administered 30 mins before glucose infusion measured after 30 to 180 mins of glucose challenge by intraperitoneal glucose tolerance test. In kind it is functional, organism-based. The method, boiled down:
as §2

For data set [14], the system named is Mus musculus. In words: Antidiabetic activity in insulin-resistant ob/ob mouse assessed as increase in plasma insulin level at 30 nmol/kg, sc administered 30 mins before glucose infusion measured after 30 to 180 mins of glucose challenge by intraperitoneal glucose tolerance test. The format is functional, organism-based. The method in brief:
as §2

The structures appear in SMILES notation. The source made the active and inactive calls. The rule behind the calls is not given here. Square brackets hold non-standard residues; d marks the D form. Peptide text beside a SMILES is read from it. Bip(2'-Et-4'-OMe) = CCc1cc(OC)ccc1-c1ccc(C[C@H](N)C(=O)O)cc1; Bip(2'-Me) = Cc1ccccc1-c1ccc(C[C@H](N)C(=O)O)cc1; αMePhe(2,6-F2) = C[C@](N)(Cc1c(F)cccc1F)C(=O)O; αMePhe(2-F) = C[C@](N)(Cc1ccccc1F)C(=O)O; Aib = CC(C)(N)C(=O)O

Sequence of Glucagon-like peptide 1 receptor (Homo sapiens, UniProt P43220) (P43220 whole entry): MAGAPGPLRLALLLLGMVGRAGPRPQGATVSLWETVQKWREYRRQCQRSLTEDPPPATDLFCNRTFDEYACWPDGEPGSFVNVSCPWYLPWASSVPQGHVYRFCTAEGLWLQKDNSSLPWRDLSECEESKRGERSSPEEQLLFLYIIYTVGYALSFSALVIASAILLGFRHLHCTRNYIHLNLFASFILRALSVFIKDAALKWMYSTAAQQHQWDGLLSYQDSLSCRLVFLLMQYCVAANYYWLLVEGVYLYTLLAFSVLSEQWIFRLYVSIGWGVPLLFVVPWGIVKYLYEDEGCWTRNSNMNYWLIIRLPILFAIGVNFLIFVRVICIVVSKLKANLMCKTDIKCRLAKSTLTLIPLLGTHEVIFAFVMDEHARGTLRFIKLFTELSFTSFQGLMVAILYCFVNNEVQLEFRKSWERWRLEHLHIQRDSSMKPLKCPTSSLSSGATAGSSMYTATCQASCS

For the compound `CC[C@H](C)[C@H](NC(=O)[C@H](Cc1ccccc1)NC(=O)[C@H](CCC(=O)O)NC(=O)[C@H](CCCCN)NC(=O)[C@H](C)NC(=O)[C@H](C)NC(=O)[C@H](CCC(N)=O)NC(=O)CNC(=O)[C@H](CCC(=O)O)NC(=O)[C@H](CC(C)C)NC(=O)[C@@H](NC(=O)[C@H](CO)NC(=O)[C@H](CO)NC(=O)[C@@H](NC(=O)[C@H](CC(=O)O)NC(=O)[C@H](CO)NC(=O)[C@@H](NC(=O)[C@H](Cc1ccccc1)NC(=O)[C@@H](NC(=O)CNC(=O)[C@H](CCC(=O)O)NC(=O)[C@H](C)NC(=O)[C@@H](N)Cc1cnc[nH]1)[C@@H](C)O)[C@@H](C)O)C(C)C)[C@@H](C)O)C(=O)N[C@@H](C)C(=O)N[C@@H](Cc1c[nH]c2ccccc12)C(=O)N[C@@H](CC(C)C)C(=O)N[C@H](C(=O)N[C@@H](CCCCN)C(=O)NCC(=O)N[C@@H](CCCN=C(N)N)C(N)=O)C(C)C`, in data set [1], the concentration giving a half-maximal response (EC50) is 0.034 nM. Also, the half-life in data set [2] is 2 min.
On to `CCc1cc(OC)ccc1-c1ccc(C[C@H](NC(=O)[C@H](CC(=O)O)NC(=O)[C@H](CO)NC(=O)[C@@H](NC(=O)[C@](C)(Cc2c(F)cccc2F)NC(=O)[C@@H](NC(=O)CNC(=O)[C@H](CCC(=O)O)NC(=O)C(C)(C)NC(=O)[C@@H](N)Cc2cnc[nH]2)[C@@H](C)O)[C@@H](C)O)C(=O)N[C@@H](Cc2ccc(-c3ccccc3C)cc2)C(N)=O)cc1` (H-H[Aib]EGT[αMePhe(2,6-F2)]TSD[Bip(2'-Et-4'-OMe)][Bip(2'-Me)]-NH2), for which the EC50 in data set [1] was 0.12 nM; in data set [3], 0.8 nM. Further, the result in the data set on Mus musculus [4], in the data set on Mus musculus [5] and with Mus musculus [6] was Active. The compound also gave a Cmax in data set [7] of over 2000 nM. Further, the Tmin with Canis familiaris was 24 h. The compound further registered a mean residence time MRT in [8] of 20 h.
For `CCc1cc(OC)ccc1-c1ccc(C[C@H](NC(=O)[C@H](CC(=O)O)NC(=O)[C@H](CO)NC(=O)[C@@H](NC(=O)[C@](C)(Cc2ccccc2F)NC(=O)[C@@H](NC(=O)CNC(=O)[C@H](CCC(=O)O)NC(=O)C(C)(C)NC(=O)[C@@H](N)Cc2cnc[nH]2)[C@@H](C)O)[C@@H](C)O)C(=O)N[C@@H](Cc2ccc(-c3ccccc3C)cc2)C(N)=O)cc1` (H-H[Aib]EGT[αMePhe(2-F)]TSD[Bip(2'-Et-4'-OMe)][Bip(2'-Me)]-NH2), the EC50 was 0.087 nM in data set [1]; over 10 µM in data set [9]; over 10 µM on Glucagon receptor; over 10 µM in data set [10]; over 10 µM in data set [11]; over 10 µM in [12]. In [3], the 50% effective concentration (EC50) is 2.4 nM. Further, the IC50 (in data set [9]; on Glucagon receptor; in data set [10]; in [11]; in data set [12]) was over 10 µM each time. The outcome in the data set on Mus musculus [13], with Mus musculus [4], in the data set on Mus musculus [14], in the data set on Mus musculus [5] and with Mus musculus [6] was Active. For the same compound, the Cmax in data set [7] was over 2000 nM. Besides, the Tmin with Canis familiaris is 8 h.

Values taken from ChEMBL document CHEMBL1156009, “Eleven amino acid glucagon-like peptide-1 receptor agonists with antidiabetic activity” (J Med Chem, 2009).
